Data set [1] relates to Staphylococcus epidermidis. Put plainly: Antibacterial activity against methicillin-resistant Staphylococcus epidermidis ATCC 35984 after 16 to 18 hrs by broth microdilution method. It is filed as functional. (In general: Dilution methods test growth across graded concentrations, often in twofold steps.)
Data set [2] deals with Enterococcus faecium. Nature of the data set: Antibacterial activity against vancomycin-resistant Enterococcus faecium ATCC 700221 after 16 to 18 hrs by broth microdilution method. It is filed as functional. In a few lines: (§1)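 CLSI broth microdilution in Lysogeny Broth, eleven two-fold dilutions spanning 0.10–100 µM; ~10^5 cells per well from log-phase culture; DMSO vehicle (top 1% v/v). MIC = lowest concentration preventing growth after 16–18 h at 37 °C, supported by OD600; three independent experiments.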

Data set [3] concerns Staphylococcus aureus. Nature of the data set: Antibacterial activity against methicillin-resistant Staphylococcus aureus BAA-1707 after 16 to 18 hrs by broth microdilution method. It is filed as functional. In a few lines:
as §1

The subject of data set [4] is Mycobacterium tuberculosis. Put plainly: Antibacterial activity against Mycobacterium tuberculosis H37Ra ATCC 25177 after 7 days. The class given is functional. The following applies: H37Ra ATCC 25177, 168 h. In a few lines: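 M. tuberculosis H37Ra grown two weeks in Middlebrook 7H9, diluted to OD600 0.01; two-fold serial dilutions 0.024–50 µM (streptomycin positive control, 0.16–340 µM); final DMSO 0.5%. Incubated 7 days at 37 °C; MIC = lowest concentration with no growth, OD600 recorded; three independent experiments.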

Data set [5] in a line: Selectivity index, ratio of IC50 for human HeLa cells to MIC for methicillin-resistant Staphylococcus aureus BAA-1707. The class given is toxicity. The note with it: read-out: Selectivity Index. An outline of the steps: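 HeLa cells in DMEM + 10% FBS, 37 °C, 5% CO2, at 70–80% confluence exposed 24 h to 25, 50 and 100 µM; LDH release read at 490 nm (Triton X-100 2% maximum, medium-only minimum); three independent experiments. Index = HeLa IC50 divided by MRSA BAA-1707 MIC.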

The subject of a further data set is HeLa. Nature of the data set: Cytotoxicity against human HeLa cells after 24 hrs by LDH release assy. The class given is cell-based. An outline of the steps:
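HeLa cells in DMEM with 10% FBS at 37 °C, 5% CO2, dosed at 70-80% confluence with compound diluted in medium at 25, 50 and 100 µM for 24 h. Supernatant mixed with LDH reaction mixture, 30 min at room temperature, stopped, A490 read. Triton X-100 (2% v/v) as maximal-release control, medium only as no-death control, DMSO as vehicle. Three independent experiments.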
On the technique in general: LDH in the medium is a marker of cell lysis.

A short description of data set [6]: Hemolytic activity in human RBC at 200 uM after 1 hr relative to control. It is filed as ADME, cell-based, Erythrocyte. The following applies: red blood cells (erythrocytes), read-out: Activity. In a few lines: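 Human RBCs drawn fresh into EDTA were washed three times in Tris-buffered saline (0.01 M Tris, 0.155 M NaCl, pH 7.2). 2% hRBC suspension was added to compound from DMSO stock, final 200 µM, for 1 h at 37 °C, then centrifuged and supernatant OD405 read. Scaled between DMSO (0%) and Triton X (100%). Three independent experiments.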

Data set [7] deals with Enterococcus faecium. Nature of the data set: Bactericidal activity against vancomycin-resistant Enterococcus faecium ATCC 700221 planktonic cells after 24 hrs by calgary biofilm device method. It is filed as organism-based. In a few lines: (§2)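 Biofilms grown 24 h at 37 °C on Calgary device pegs from mid-log culture diluted 1,000-fold in TSB + 0.5% glucose; washed pegs challenged 24 h at 37 °C with 2-fold serial dilutions. Challenge medium subcultured into fresh TSBG overnight; MBC = concentration without visible turbidity; at least three independent experiments.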

A short description of data set [8]: Stability in lysogeny broth at 37 degC up to 16 hrs by UV-vis spectrophotometric method. The class given is physicochemical. An outline of the steps: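 Compound from 10 mM DMSO stock was added to LB pre-warmed to 37 °C and incubated at 37 °C. At each time point it was extracted with an equal volume of ethyl acetate, and UV-vis spectra were scanned from 200 to 700 nm in 2 nm steps.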

For data set [9], the system named is Enterococcus faecium. Nature of the data set: Induction of biofilm eradication of vancomycin-resistant Enterococcus faecium ATCC 700221 after 24 hrs by calgary biofilm device method. The class given is functional. In a few lines:
(§3)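 Calgary device: biofilms established 24 h at 37 °C from mid-log culture diluted 1,000-fold in TSBG (0.5% glucose), washed, exposed 24 h to 2-fold serial dilutions, then peg lid moved to fresh TSBG for 24 h recovery. MBEC = lowest concentration giving no turbidity; at least three independent experiments.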

Data set [10] in a line: Half life in human serum by LC-MS analysis. It is filed as ADME, cell-free. An outline of the steps:
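Human serum pre-warmed to 37 °C, spiked with prodrug from 10 mM DMSO stock plus internal standard, vortexed, then held 1 to 60 min. At each time point, acetonitrile with 0.5% formic acid was added to precipitate proteins. Released active HP was quantified as its ratio to internal standard against standard curves.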

Data set [11] has as its system Staphylococcus epidermidis. Nature of the data set: Bactericidal activity against methicillin-resistant Staphylococcus epidermidis ATCC 35984 planktonic cells after 24 hrs by calgary biofilm device method. It is filed as organism-based. In a few lines: as §2
Data set [12] concerns Staphylococcus aureus. Put plainly: Induction of biofilm eradication of methicillin-resistant Staphylococcus aureus BAA-1707 after 24 hrs by calgary biofilm device method. The class given is functional. An outline of the steps: as §3
The test system of data set [13] is Staphylococcus aureus. Put plainly: Bactericidal activity against methicillin-resistant Staphylococcus aureus BAA-1707 planktonic cells after 24 hrs by calgary biofilm device method. It is filed as organism-based. An outline of the steps: as §2
Data set [14] concerns Staphylococcus epidermidis. Nature of the data set: Induction of biofilm eradication of methicillin-resistant Staphylococcus epidermidis ATCC 35984 after 24 hrs by calgary biofilm device method. It is filed as functional. In a few lines:
as §3

Data set [15] in a line: Metal chelating activity assessed as compound-copper complex formation by UV-vis spectrometry.
Data set [16] concerns Staphylococcus aureus. Nature of the data set: Antibacterial activity against methicillin-resistant Staphylococcus aureus 2 after 16 to 18 hrs by broth microdilution method. It is filed as functional. In a few lines:
as §1

For data set [17], the system named is Staphylococcus aureus. Put plainly: Bactericidal activity against methicillin-resistant Staphylococcus aureus BAA-44 planktonic cells after 24 hrs by calgary biofilm device method. The class given is organism-based. In a few lines: as §2
Data set [18] concerns Staphylococcus aureus. Put plainly: Induction of biofilm eradication of methicillin-resistant Staphylococcus aureus 2 after 24 hrs by calgary biofilm device method. It is filed as functional. An outline of the steps:
as §3

The nature of data set [19]: Metal chelating activity assessed as compound-Fe2+ complex formation at 5 mM by UV-vis spectrometry. An outline of the steps: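 HP solutions given ammonium iron(II) sulfate hexahydrate; UV-vis scans 300–700 nm in 2 nm steps, λmax 374 nm. Loss of absorbance at 374 nm taken as loss of free hydroxyphenazine and formation of phenazine–iron(II) complex.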
For data set [20], the system named is Staphylococcus epidermidis. Nature of the data set: Induction of biofilm eradication of methicillin-resistant Staphylococcus epidermidis ATCC 35984 at 1 to 10 uM after 24 hrs by live/dead staining-based fluorescence microscopic method. It is filed as functional, organism-based. In a few lines:
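MRSE 35984 mid-log culture diluted 1:1,000, biofilms grown 24 h at 37 °C in compartment dishes, saline-washed, then treated at 1, 5 and 10 µM in fresh medium for 24 h at 37 °C; DMSO negative control. After saline wash, live/dead stained biofilms imaged by fluorescence microscopy; three independent experiments.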

The test system of data set [21] is Staphylococcus aureus. Put plainly: Bactericidal activity against methicillin-resistant Staphylococcus aureus 2 planktonic cells after 24 hrs by calgary biofilm device method. It is filed as organism-based. In a few lines:
as §2

The subject of data set [22] is Staphylococcus aureus. Nature of the data set: Antibacterial activity against methicillin-resistant Staphylococcus aureus BAA-1707 after 16 hrs by agar diffusion method. It is filed as functional. (A growth-free zone around the sample is the usual read-out of agar diffusion tests.)

The text below walks through data of ChEMBL document CHEMBL4229392, “An Efficient Buchwald-Hartwig/Reductive Cyclization for the Scaffold Diversification of Halogenated Phenazines: Potent Antibacterial Targeting, Biofilm Eradication, and Prodrug Exploration” (J Med Chem, 2018).

Structures are written as SMILES. In brackets after ≈: the same amount, converted by molar mass. Activity calls are given as the source filed them. Where only a bound is given, the exact number is not on record here.

One may read the MIC as the lowest concentration found to suppress growth. Low readings indicate a more susceptible organism, high ones a less susceptible organism. By IC50 is commonly meant the concentration that inhibits the measured activity by half. A higher IC50 goes with weaker potency. As to `Cc1ccc2nc3c(O)ccc(Br)c3nc2c1`, the MIC in data set [1] came out at 12.5 µM (≈ 3.61 µg/mL); against Enterococcus faecium [2], 25 µM (≈ 7.23 µg/mL); in the data set on Staphylococcus aureus [3], 12.5 µM (≈ 3.61 µg/mL); in data set [4], 25 µM (≈ 7.23 µg/mL). Besides, the selectivity ratio in [5] was greater than 8. Also, the IC50 in the data set on HeLa was greater than 100 µM.
A word on the half-life: it is the time needed for the level to fall by half in the phase considered. Take `CC1=C(C)C(=O)C(COC(=O)OCOc2c(Br)cc(Br)c3nc4ccccc4nc23)=C(C)C1=O`: in data set [6], the hemolysis at 1 h, 200 µM was no more than 1%. The MBC in the data set with Enterococcus faecium [7] was 12.5 µM (≈ 7.38 µg/mL); in data set [11], 37.5 µM (≈ 22.1 µg/mL); against Staphylococcus aureus [13] it was 25 µM (≈ 14.8 µg/mL). Further, the Stability entry in data set [8] is reported as “Stable”. The MBEC is 9.38 µM in the data set with Enterococcus faecium [9], 75 µM with Staphylococcus aureus [12] and 150 µM in [14]. In addition, the MIC was determined as 2.35 µM (≈ 1.39 µg/mL) in data set [1], 9.38 µM (≈ 5.54 µg/mL) in the data set on Enterococcus faecium [2] and 2.35 µM (≈ 1.39 µg/mL) against Staphylococcus aureus [3]. Moreover, the half-life in [10] was 6.3 min.
As to `Oc1c(Br)cc(Br)c2nc3cc(Cl)ccc3nc12`, in [6], the hemolysis at 1 h, 200 µM was no more than 1%. Moreover, the MIC was 0.1 µM (≈ 0.0388 µg/mL) in data set [1], 0.038 µM (≈ 0.0148 µg/mL) in the data set with Staphylococcus aureus [3], 0.1 µM (≈ 0.0388 µg/mL) with Staphylococcus aureus [16] and 3.13 µM (≈ 1.22 µg/mL) in data set [4]. For the same molecule, the MBC (in data set [11]; in the data set on Staphylococcus aureus [17]; against Staphylococcus aureus [21]) was 6.25 µM (≈ 2.43 µg/mL) in each case. Further, the result in [15], in data set [19] and in data set [20] was Active. In addition, the MBEC was 4.69 µM in the data set on Staphylococcus aureus [12], 25 µM in the data set on Staphylococcus aureus [18] and 37.5 µM in data set [14]. In the data set on HeLa, this molecule gave an IC50 greater than 100 µM. Further, in the data set with Staphylococcus aureus [22], the “inhibition zone (IZ)” value came out at 4.25 cm2.
